The source made the active and inactive calls. The rule behind the calls is not given here.
Assays:
[1] = Cytotoxicity against human A375-C5 cells at 1.5 x 10^-4 after 48 hrs; assay type: cell-based; conditions: a375-c5, 48 h
[2] = target: Coagulation factor X (Homo sapiens) (UniProt P00742); assay: Inhibition of human factor 10a using CH3SO2-D-Leu-Gly-Arg-pNA, AcOH as substrate at 1 x 10^-3 M by chromogenic substrate hydrolysis assay
Summary of the method: (§1)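 Chromogenic hydrolysis in 50 mM Tris/HCl pH 8.3, 227 mM NaCl, 0.1% BSA, with and without bovine antithrombin III (1 U/mL final). Human factor Xa 0.5 U/mL with CBS 31.39 […], or human thrombin 0.06 U/mL with Chromozym TH […]. Absorbance at 405 nm, enzyme-free blank subtracted; initial slope vs water control gives % inhibition. Compounds at 1 × 10⁻³ M; n = 6.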

[3] = tested on: Plasma; assay: Anticoagulant activity in human plasma assessed as concentration required to double activated partial thromboplastin time; assay type: functional
Summary of the method: (§2)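 Pooled citrated human plasma; compounds in water (10% DMSO for some), final 5 × 10⁻³ to 0.05 × 10⁻³ M; heparin 0.1–10 UI/mL as reference. APTT, PT and TT measured on a coagulometer with commercial kits, clotting time in s. Duplicates repeated on three days (n = 6). Concentration doubling clotting time obtained by linear regression of each concentration-response curve.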

[4] = target: Prothrombin (Homo sapiens) (UniProt P00734); assay: Inhibition of human thrombin using Tosyl-Gly-Pro-Arg-p-nitroaniline as substrate at 1 x 10^-3 M by chromogenic substrate hydrolysis assay; summary of the method: as §1
[5] = tested on: Plasma; assay: Anticoagulant activity in human plasma assessed as concentration required to double thrombin time at 5 x 10^-3 M; assay type: functional, cell-free; summary of the method: as §2
[6] = tested on: MCF7; assay: Cytotoxicity against human ER-positive MCF7 cells at 1.5 x 10^-4 after 48 hrs; assay type: cell-based; conditions: mcf7, 48 h
[7] = target: Antithrombin-III (Bos taurus) (UniProt P41361); assay: Inhibition of bovine antithrombin-3 at 1 x 10^-3 M
Chain of Antithrombin-III (Bos taurus) (P41361 whole entry): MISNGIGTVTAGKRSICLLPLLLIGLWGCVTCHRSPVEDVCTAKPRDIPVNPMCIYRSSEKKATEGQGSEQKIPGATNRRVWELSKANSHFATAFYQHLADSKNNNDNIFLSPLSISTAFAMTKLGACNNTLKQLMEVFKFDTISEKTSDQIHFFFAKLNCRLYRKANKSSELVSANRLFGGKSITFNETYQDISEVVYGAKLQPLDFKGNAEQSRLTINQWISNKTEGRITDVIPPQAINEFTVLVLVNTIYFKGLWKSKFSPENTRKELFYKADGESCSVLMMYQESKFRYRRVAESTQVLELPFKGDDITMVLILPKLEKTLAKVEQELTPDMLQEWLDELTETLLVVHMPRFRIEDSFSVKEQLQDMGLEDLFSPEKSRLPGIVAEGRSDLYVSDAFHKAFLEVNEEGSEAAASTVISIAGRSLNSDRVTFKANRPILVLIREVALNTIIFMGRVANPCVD

[8] = tested on: Plasma; assay: Anticoagulant activity in human plasma assessed as effect on prothrombin level by PT clotting time with factor II deficient plasma at 1 x 10^-3 M
[9] = tested on: Plasma; assay: Anticoagulant activity in human plasma assessed as effect on APC level using CBS 42.46 as synthetic substrate at 1 x 10^-3 M; assay type: functional
Summary of the method: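 Compound in saline added to citrated human plasma. Protein C activated by a snake venom-derived activator; enzyme formed quantified by amidolytic activity on chromogenic substrate CBS 42.46. Calibration curve linear 3–150%; normal and pathological control plasmas verify accuracy. Compounds at 1 × 10⁻³ M.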

[10] = tested on: Plasma; assay: Anticoagulant activity in human plasma assessed as concentration required to double prothrombin time at 5 x 10^-3 M; assay type: functional, cell-free; summary of the method: as §2
[11] = tested on: NCI-H460; assay: Cytotoxicity against human NCI-H460 cells at 1.5 x 10^-4 after 48 hrs; assay type: cell-based; conditions: nci-h460, 48 h
[12] = tested on: Platelet; assay: Antiplatelet activity against arachidonic acid-induced platelet aggregation in human blood at 6.25 x 10^-4 M measured for 6 mins by multiplate electrical impedance aggregometry; assay type: functional, cell-based
Summary of the method: (§3)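 Hirudin-anticoagulated (final […]) healthy-donor whole blood, used within 0.5–1 h. Compound in saline to final 6.25 × 10⁻⁴ M; saline control, acetylsalicylic acid 6.25 × 10⁻⁴ M reference. Blood mixed with saline at 37 °C for 180 s, then agonist at final TRAP-6 […], arachidonic acid 0.5 mM or ADP […]. Impedance recorded 6 min; AUC from mean of two curves, accepted if within 20%.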

[13] = tested on: Plasma; assay: Anticoagulant activity in human plasma assessed as concentration required to double prothrombin time; assay type: functional; summary of the method: as §2
[14] = tested on: Platelet; assay: Antiplatelet activity against adenosine diphosphate-induced platelet aggregation in human blood at 6.25 x 10^-4 M measured for 6 mins by multiplate electrical impedance aggregometry; assay type: functional, cell-based; summary of the method: as §3
[15] = tested on: Platelet; assay: Antiplatelet activity against thrombin receptor-activating peptide-6-induced platelet aggregation in human blood at 6.25 x 10^-4 M measured for 6 mins by multiplate electrical impedance aggregometry; assay type: functional, cell-based; summary of the method: as §3

Chain of Coagulation factor X (Homo sapiens) (P00742 41-179 limits assumed): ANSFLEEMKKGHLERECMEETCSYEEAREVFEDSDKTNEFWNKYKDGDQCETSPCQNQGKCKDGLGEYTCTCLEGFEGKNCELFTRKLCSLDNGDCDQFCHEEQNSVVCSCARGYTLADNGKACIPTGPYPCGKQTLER
Chain of Coagulation factor X (Homo sapiens) (P00742 235-488 limits assumed): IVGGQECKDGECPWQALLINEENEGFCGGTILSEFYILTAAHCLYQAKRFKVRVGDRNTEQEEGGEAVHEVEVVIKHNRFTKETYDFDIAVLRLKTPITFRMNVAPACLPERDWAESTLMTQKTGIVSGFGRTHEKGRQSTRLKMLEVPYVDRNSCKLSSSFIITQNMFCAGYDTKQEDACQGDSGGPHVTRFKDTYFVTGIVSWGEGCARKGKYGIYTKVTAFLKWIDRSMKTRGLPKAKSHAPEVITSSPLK

SMILES	inhibition [2]	inhibition [4]	inhibition [7]	Activity [1]	2aPTT [3]	Activity [3]	Activity [5]	Activity [6]	Activity [8] [%]	Activity [9] [%]	Activity [10]	Activity [11]	AUC [12] [AU.min]	2PT [13] [mM]	Activity [13]	AUC [14] [AU.min]	AUC [15] [AU.min]
CC(=O)Oc1ccccc1C(=O)O													230				
COc1ccc([C@@H]2CC(=O)c3c(O)cc(O[C@@H]4O[C@H](CO[C@@H]5O[C@@H](C)[C@H](OS(=O)(=O)[O-])[C@@H](OS(=O)(=O)[O-])[C@H]5OS(=O)(=O)[O-])[C@@H](OS(=O)(=O)[O-])[C@H](OS(=O)(=O)[O-])[C@H]4OS(=O)(=O)[O-])cc3O2)cc1O.[Na+].[Na+].[Na+].[Na+].[Na+].[Na+] [HEXASULFATED HESPERIDIN]				Non-toxic	4.13 ×10⁻⁴ M			Non-toxic	47.5	85		Non-toxic	150			150	1200
O=c1oc2c(OS(=O)(=O)O)c(OS(=O)(=O)O)cc3c(=O)oc4c(OS(=O)(=O)O)c(OS(=O)(=O)O)cc1c4c23							inactive				inactive						

The next lines start with results.

inhibition [2]	inhibition [4]	inhibition [7]	SMILES	Activity [1]	2aPTT [3]	Activity [3]	Activity [5]	Activity [6]	Activity [8] [%]	Activity [9] [%]	Activity [10]	Activity [11]	AUC [12] [AU.min]	2PT [13] [mM]	Activity [13]	AUC [14] [AU.min]	AUC [15] [AU.min]
inactive	inactive	inactive	O=C(O)c1cc(OS(=O)(=O)[O-])c(OS(=O)(=O)[O-])c(OS(=O)(=O)[O-])c1.[Na+].[Na+].[Na+]	Non-toxic	1.96 mM	Dose-dependent effect	inactive	Non-toxic	61.5	101	inactive	Non-toxic					
inactive	inactive	inactive	Cc1cc(=O)oc2cc(O[C@@H]3O[C@H](COS(=O)(=O)[O-])[C@@H](OS(=O)(=O)[O-])[C@H](OS(=O)(=O)[O-])[C@H]3OS(=O)(=O)[O-])ccc12.[Na+].[Na+].[Na+].[Na+]	Non-toxic	1.18 mM	Dose-dependent effect	inactive	Non-toxic	64.5	97		Non-toxic		> 5	Dose-dependent effect		
inactive	inactive	inactive	O=C(/C=C/c1ccc(OS(=O)(=O)[O-])c(OS(=O)(=O)[O-])c1)O[C@@H]1C[C@](OS(=O)(=O)[O-])(C(=O)O)C[C@@H](OS(=O)(=O)[O-])[C@H]1OS(=O)(=O)[O-].[Na+].[Na+].[Na+].[Na+].[Na+] [CHLOROGENIC ACID PERSULFATE]		3.66 mM	Dose-dependent effect	inactive		82	95	inactive						
inactive	inactive	inactive	O=S(=O)([O-])OCc1ccccc1O[C@@H]1O[C@H](COS(=O)(=O)[O-])[C@@H](OS(=O)(=O)[O-])[C@H](OS(=O)(=O)[O-])[C@H]1OS(=O)(=O)[O-].[Na+].[Na+].[Na+].[Na+].[Na+] [SALICIN PERSULFATE]	Non-toxic	0.899 mM	Dose-dependent effect	inactive	Non-toxic	66	93		Non-toxic		> 5	Dose-dependent effect		

Source: ChEMBL document CHEMBL2150885, “Dual anticoagulant/antiplatelet persulfated small molecules” (Eur J Med Chem, 2011)
